Measured values as given in PMC11590664 (European journal of medicinal chemistry, 2023).
Blank lines part the entries; values can stand above or below the compound they belong to.

Legend:
HEK-293 cells = experiment: Cytotoxicity / viability assay, HEK-293; type: cell-based; conditions: Homo sapiens, HEK293, read-out: HEK-293 IC50
Summary of the method: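 HEK-293 cells were grown in medium per the provider's instructions with 100 units/mL penicillin and 100 μg/mL streptomycin, at 37 °C in 5 % CO2. Log-phase cells were seeded at 5000 per well, left 24 h, then exposed in triplicate to a range of test compound concentrations for 72 h. Resazurin was added for 4–6 h and fluorescence read. Values are relative to DMSO vehicle, with IC50 from a variable-slope normalized-response fit. Each compound was tested at least three times.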

KIT = KIT (Homo sapiens, UniProt P10721); experiment: KINOMEscan site-directed competition binding assay, KIT; conditions: 4.5 nM compound, 97 kinase panel
Summary of the method: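 Competition binding read by qPCR against DNA-tagged kinases. Streptavidin magnetic beads loaded with biotinylated ligand (30 min, RT), biotin-blocked and washed. Kinase, beads and test compound (diluted from 100x DMSO stocks) combined in 20 % SeaBlock, 0.17x PBS, 0.05 % Tween 20, 6 mM DTT; 1 h RT with shaking. […] Kinase in eluate quantified by qPCR.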

[1] = test system: phosphorylation of FLT3 and ERK in MOLM14 cells; experiment: Western blot, MOLM14 cells; type: cell-based, human; conditions: 2 h
Summary of the method: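 Cells kept at 37 °C under 5 % CO2. Total cell lysates separated by SDS-PAGE and transferred to nitrocellulose. Membranes probed with primary antibodies to pFLT3 Y842, total FLT3, pERK, total ERK and GAPDH, then with secondary antibodies, and imaged.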

KIT, sequence (P10721 26-976): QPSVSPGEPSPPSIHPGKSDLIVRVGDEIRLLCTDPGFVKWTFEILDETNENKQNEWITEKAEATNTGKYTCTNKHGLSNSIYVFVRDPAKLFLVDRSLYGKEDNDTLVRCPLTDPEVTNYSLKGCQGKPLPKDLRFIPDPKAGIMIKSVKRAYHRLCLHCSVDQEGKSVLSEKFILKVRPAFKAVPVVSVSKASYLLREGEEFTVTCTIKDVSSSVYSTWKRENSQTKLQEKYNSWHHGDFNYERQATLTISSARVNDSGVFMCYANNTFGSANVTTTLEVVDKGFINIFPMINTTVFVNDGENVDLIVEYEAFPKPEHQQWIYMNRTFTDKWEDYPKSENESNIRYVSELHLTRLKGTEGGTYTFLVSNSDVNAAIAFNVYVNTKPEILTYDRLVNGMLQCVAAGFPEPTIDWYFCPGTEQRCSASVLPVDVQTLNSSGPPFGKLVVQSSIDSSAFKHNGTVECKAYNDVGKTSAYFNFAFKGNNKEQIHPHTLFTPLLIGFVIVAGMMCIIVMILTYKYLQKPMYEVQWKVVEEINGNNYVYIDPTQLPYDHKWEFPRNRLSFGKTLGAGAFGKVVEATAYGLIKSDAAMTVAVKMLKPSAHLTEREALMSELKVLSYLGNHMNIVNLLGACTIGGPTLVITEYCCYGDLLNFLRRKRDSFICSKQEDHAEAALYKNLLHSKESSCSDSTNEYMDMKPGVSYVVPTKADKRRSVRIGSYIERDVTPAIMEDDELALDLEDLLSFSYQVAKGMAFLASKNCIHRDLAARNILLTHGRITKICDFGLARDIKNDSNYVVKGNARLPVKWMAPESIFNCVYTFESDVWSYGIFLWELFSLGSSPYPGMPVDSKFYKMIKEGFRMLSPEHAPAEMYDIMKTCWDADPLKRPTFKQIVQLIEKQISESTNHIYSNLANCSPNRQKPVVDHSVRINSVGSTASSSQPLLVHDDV

Structure (SMILES): COc1ccc(Nc2cccc(-c3cnc4cc(-c5cnn(C)c5)ccn34)n2)cc1OC [Compound 20, N-(3,4-dimethoxyphenyl)-6-(7-(1-methyl-1H-pyrazol-4-yl)imidazo [1,2-a]pyridin-3-yl)pyridin-2-amine]
IC50 (HEK-293 cells): > 1000 nM

binding affinity with KIT (KIT): minimal binding affinity
Structure (SMILES): Cn1cc(-c2ccn3c(-c4cccc(Nc5ccc(S(C)(=O)=O)cc5)n4)cnc3c2)cn1 [Compound 24, 6-(7-(1-methyl-1H-pyrazol-4-yl)imidazo [1,2-a]pyridin-3-yl)-N-(4-(methylsulfonyl)phenyl)pyridin-2-amine]
IC50 (HEK-293 cells): > 1000 nM
inhibitory effects on the phosphorylation of FLT3 and ERK ([1]; 1X IC50 (4.5 nM)): noticeable signal downregulation
inhibitory effects on the phosphorylation of FLT3 and ERK ([1]; 10X IC50): nearly complete signal downregulation

Structure (SMILES): COc1cc(Nc2cccc(-c3cnc4cc(-c5ccc(S(C)(=O)=O)cc5)ccn34)n2)cc(OC)c1OC [Compound 42, 6-(7-(4-(methylsulfonyl)phenyl)imidazo [1,2-a]pyridin-3-yl)-N-(3,4,5-trimethoxyphenyl)pyridin-2-amine]
IC50 (HEK-293 cells): > 1000 nM
